HSF1 activator = increases HSF-1 driven luciferase reporter signal. NIH3T3-HGL HSF-1 luciferase reporter, MG132, 8 h; 100% = twice DMSO control signal. activation, % at 9 µM. hit rate 1.7% among 300,000;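 active = mean replicate activation of at least 50% with a set share of replicates each reaching 50%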;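 note: 0% = median of the neutral control wells and 100% = twice that signal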
HSF1 inh = HSF1 inhibition. NIH3T3-HGL HSE-luciferase, MG132-induced, luminescence 8 h; stronger effect = lower value. activity change, negative = inhibition, % at 7.5 µM (by protocol). AID 2098. hit rate 0.77% among 300,000;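 active = more than half of replicate wells show activity change below -50%, luminescence cut by over half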;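 note: luciferase reports HSF-1 transcriptional activity via heat shock element; 0% = median of DMSO wells and -100% = zero luminescence signal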
HIF activator = HIF pathway transcriptional activation; hit rate 0.32% among 300,000; U2OS HRE-luciferase reporter, luminescence; normalized: DMSO 0%, desferrioxamine 100%; activation, % at 7.5 µM (by protocol);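 active = mean activation of at least 10% of the iron chelator positive control signal, with at least half of replicates also reaching 10%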
Calb FLC = C. albicans growth modulation with fluconazole. C. albicans CaCi-2 + fluconazole, Alamar Blue growth, 48 h. growth inhibition, % (test concentration not listed). hit rate 0.57% among 300,000;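 active = growth inhibition above about 58% in most replicates, limit read from the data, passing the limit was not always enough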;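 note: all wells also contain fluconazole at 8 µg/ml as a sub-toxic cotreatment; 0% = median of DMSO wells and 100% = median of geldanamycin control wells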
T cruzi repl = T. cruzi replication inhibition. hit rate 1.4% among 300,000. inhibition, % (concentration not given with the values). AID 1885. T. cruzi beta-gal in NIH3T3, luminescence, 90 h;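 active = mean inhibition across valid replicates above about 55%, limit read from the data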;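 note: signal also drops with host cell toxicity which is not excluded here; 0% = plate median of DMSO wells and 100% = zero luminescence signal; higher percent means less beta-gal luminescence so fewer parasites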
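System: Mouse NIH/3T3 fibroblasts infected with β-gal-expressing T. cruzi Tulahuen C4 | Quantity: NIH/3T3 cells, 5,000 per well | Reagent: 5000 reporter trypomastigotes per well | Dosing: Compound pinned at 50 nL/well, DMSO | Schedule: 3 h host attachment, then at least 90 h co-culture | Detection: GalScreen luminescence, 60 min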
Active calls of the source: *. Hits are enriched below; roughly 4.4% of the tested compounds scored in any of these assays.

For CC(=O)N1c2ccc(S(=O)(=O)NCCC(=O)Nc3ccc(C)c(F)c3)cc2CC1C (stereo not drawn) the results were HSF1 activator 2, HSF1 inh 4, HIF activator 0, Calb FLC -3 and T cruzi repl 2.
COc1ccc2cc(CN(Cc3ccco3)C(c3nnnn3C3CCCCC3)C(C)C)c(=O)[nH]c2c1 (stereo not drawn) was read as HSF1 activator 70*, HSF1 inh 27, HIF activator 0, Calb FLC -1 and T cruzi repl 43.
Screening Nc1ccc(-c2nc3cc([N+](=O)[O-])ccc3o2)cc1 returned HSF1 activator 58*, HSF1 inh 29, HIF activator 2, Calb FLC -5 and T cruzi repl -5.
For CNCCCCOc1ccc(C(C)(C)C)cc1Cl the results were HSF1 activator 16, HSF1 inh 2, HIF activator 0, Calb FLC -4 and T cruzi repl 59*.
Screening O=C(NC1CCN(C(=O)NCc2ccccc2)CC1)c1ccccc1 returned HSF1 activator 6, HSF1 inh 0, HIF activator 1, Calb FLC 12 and T cruzi repl 0.
For O=S1(=O)N[C@H](c2ccccc2)C[C@H](c2ccc(C(F)(F)F)cc2)O1 the results were HSF1 activator -67, HSF1 inh -56*, HIF activator 0, Calb FLC 11 and T cruzi repl 8.
`CC(/C=N/NC(=O)c1ccccc1C)=C\c1ccccc1` gave HSF1 activator 7, HSF1 inh 10, HIF activator 2, Calb FLC -4 and T cruzi repl -5.
Screening O=C(NCc1ccc(Cl)cc1)C1CCN(S(=O)(=O)N2CCOCC2)CC1 returned HSF1 activator 0, HSF1 inh -1, HIF activator 2, Calb FLC 12 and T cruzi repl -9.
Screening S=c1nc[nH]c2c1cnn2Cc1ccccc1 returned HSF1 activator 5, HSF1 inh -8, HIF activator -26, Calb FLC 94* and T cruzi repl -16.
`O=C(CCNS(=O)(=O)c1ccccc1)OCc1nc2ccsc2c(=O)[nH]1` gave HSF1 activator -8, HSF1 inh -2, HIF activator 0, Calb FLC -6 and T cruzi repl -5.
COc1cc(OC)c(NS(=O)(=O)c2cccc(C(=O)OCC(=O)NCC3CCCO3)c2)cc1Cl (stereo not drawn) was read as HSF1 activator 1, HSF1 inh 0, HIF activator 0, Calb FLC 12 and T cruzi repl -2.
For COc1cccc(C(=O)N/N=c2\sc3ccccc3n2C)c1 the results were HSF1 activator 81*, HSF1 inh 44, HIF activator 2, Calb FLC -3 and T cruzi repl -9.
O=C(Nc1nccs1)c1ccc(CSc2ccccc2)o1 was read as HSF1 activator 63*, HSF1 inh 50, HIF activator 3, Calb FLC 27 and T cruzi repl -9.
`CCN1C(=S)SC(=O)C1=C1C=C(C)N(Cc2ccco2)C(C)=C1` gave HSF1 activator -59, HSF1 inh -54*, HIF activator 4, Calb FLC -2 and T cruzi repl 17.
For O=[N+]([O-])c1cccc(-c2ccc3nnc(SCc4ccccn4)n3n2)c1 the results were HSF1 activator 63*, HSF1 inh 12, HIF activator 0, Calb FLC -4 and T cruzi repl 1.
`COc1cccc(CN2CCN(Cc3cc4ccccc4o3)CC2CCO)c1` (stereo not drawn) gave HSF1 activator 6, HSF1 inh -1, HIF activator 1, Calb FLC -5 and T cruzi repl 14.
C=CS(=O)(=O)c1sc(Cl)c(N2CCOCC2)c1[N+](=O)[O-] was read as HSF1 activator 74*, HSF1 inh 45, HIF activator -2, Calb FLC 3 and T cruzi repl 55*.
Nc1cccn2c(-c3ccc(Cl)c(Cl)c3)cnc12 was read as HSF1 activator 70*, HSF1 inh 23, HIF activator 0, Calb FLC 19 and T cruzi repl 15.
Screening COc1ccc2oc(C(=O)Nc3nc(-c4ccccn4)cs3)c(C)c2c1 returned HSF1 activator -12, HSF1 inh -6, HIF activator 0, Calb FLC 15 and T cruzi repl 70*.
Cc1ccc(-c2cn3c(n2)SCC3)cc1 was read as HSF1 activator 3, HSF1 inh 14, HIF activator 2, Calb FLC -1 and T cruzi repl -22.
O=C(NCc1ccco1)c1cc(-c2cccc(Cl)c2)on1 was read as HSF1 activator 49, HSF1 inh 16, HIF activator 2, Calb FLC 17 and T cruzi repl -3.
Screening Cc1ccnc(NC(=O)c2cc3cc(F)ccc3s2)c1 returned HSF1 activator 72*, HSF1 inh 32, HIF activator 1, Calb FLC -4 and T cruzi repl -9.
`Cc1ccc(/C=C/C(=O)c2ccc(O)cc2)cc1` gave HSF1 activator 28, HSF1 inh 20, HIF activator 1, Calb FLC -4 and T cruzi repl -9.
`CCC1CCCCN1C(=O)/C=C/c1ccc2c(c1)OCO2` (stereo not drawn) gave HSF1 activator 9, HSF1 inh -1, HIF activator -1, Calb FLC -44 and T cruzi repl -13.
For COc1ccc(Cl)cc1NC(=O)Cn1nnc(C(=O)NCc2ccc3c(c2)OCO3)c1N the results were HSF1 activator 1, HSF1 inh 3, HIF activator -1, Calb FLC -7 and T cruzi repl 23.
Screening COc1ccc(N2CCN(C(=O)[C@H](Cc3c[nH]c4ccccc34)NC(C)=O)CC2)cc1 returned HSF1 activator 62*, HSF1 inh 29, HIF activator -1, Calb FLC -21 and T cruzi repl -6.
Screening COc1ccc(Br)c(C(=O)N2CCN(S(=O)(=O)c3cccs3)CC2)c1 returned HSF1 activator -22, HSF1 inh 0, HIF activator 0, Calb FLC -5 and T cruzi repl 4.
N=C(N)SCc1cn(-c2ccccc2)nc1-c1ccc(Br)cc1 was read as HSF1 activator 12, HSF1 inh 8, HIF activator -3, Calb FLC -22 and T cruzi repl 55*.
CCOc1ccccc1CN1CCN(Cc2ccc(C)o2)C(CCO)C1 (stereo not drawn) was read as HSF1 activator 9, HSF1 inh 0, HIF activator 0, Calb FLC -22 and T cruzi repl 9.
For COc1ccc(S(=O)(=O)N2CCN(C(=O)c3ccc([N+](=O)[O-])o3)CC2)cc1 the results were HSF1 activator 3, HSF1 inh -2, HIF activator 0, Calb FLC -2 and T cruzi repl 56*.
Screening O=C(O/N=C1/CCSc2ccccc21)c1ccc(F)cc1 returned HSF1 activator 2, HSF1 inh -2, HIF activator 0, Calb FLC 117* and T cruzi repl 5.
Screening CC(C)(C)NC(=O)c1cccc(NC(=O)CSc2ccc(Cl)cc2)c1 returned HSF1 activator 173*, HSF1 inh 117, HIF activator 0, Calb FLC -2 and T cruzi repl 1.
